Shown are actives, neighbours in structure and some others; about 3.9% of the full set was active somewhere.
TAAR1 antag: human TAAR1 antagonism; 360,000 tested, 1.5% active; inhibition, % at 3 µM; CHO RD-HGA16 TAAR1, Fluo-8 calcium fluorescence, antagonist;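 active = inhibition above a per-plate cutoff, the mean inhibition of test compounds on that plate plus 3 SD, cut at about 49% in these data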;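 note: 0% = DMSO plus EC80 beta-PEA response and 100% = DMSO alone without agonist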
Target sequence (Q96RJ0 whole entry, looked up): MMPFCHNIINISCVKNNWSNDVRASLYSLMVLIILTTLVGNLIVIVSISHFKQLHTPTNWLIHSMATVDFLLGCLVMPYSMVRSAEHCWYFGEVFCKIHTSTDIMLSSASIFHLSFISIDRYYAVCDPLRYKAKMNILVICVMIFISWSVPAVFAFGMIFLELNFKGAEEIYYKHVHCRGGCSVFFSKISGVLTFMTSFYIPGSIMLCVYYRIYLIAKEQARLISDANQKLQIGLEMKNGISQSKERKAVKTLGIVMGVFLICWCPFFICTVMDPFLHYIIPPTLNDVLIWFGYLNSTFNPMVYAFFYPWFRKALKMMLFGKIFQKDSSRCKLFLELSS
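Test system: RD-HGA16 CHO cells with stable hTAAR1 and Gα16 / Probe or stimulus: EC80 β-phenethylamine stimulus / Times: seeding 17-24 h prior, 75-min 37 °C, 30-min RT dye loading / Detection: Fluo-8 calcium-sensitive fluorescence / Read-out basis: % inhibition scaled between DMSO and EC80 PEA controls / Repeats: singlicate, one well per test compound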
m5-HT2A agonist: mouse HTR2A agonism via beta-arrestin recruitment | P35363 | CHO-K1 mHTR2A beta-arrestin complementation, luminescence; percent of 30 µM serotonin response | activation, % at 7.6 µM | 360,000 tested, 0.66% active | AID 624169;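 active = activation above a run cutoff, the mean activation of all tested compounds plus 3 SD, cut at about 14% in these data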;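 note: 0% = plate median of compound wells and 100% = 30 µM serotonin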
TAAR1 agonist: human TAAR1 agonism; CHO RD-HGA16 TAAR1, Fluo-8 calcium fluorescence; vehicle wells 0%, saturating PEA agonist 100%; 360,000 tested, 0.99% active; activation, % at 3 µM;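 active = activation above the mean activation of all test compounds in the run plus 3 SD, cut at about 38% in these data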
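Benchmarks: low control DMSO, high control PEA (EC100); System: CHO RD-HGA16 cells carrying human TAAR1 plus Gα16; Detection: Fluo-8 fluorescence, 5 s baseline then 140 s kinetic read; Schedule: 17-24 h plating, Fluo-8 75 min 37 °C, 30 min RT; Read-out basis: % activation from peak over basal fluorescence ratio, DMSO-to-PEA scaled.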
CHRM1 PAM: human CHRM1 positive allosteric modulation. CHO-K1 hM1, Fluo-8 calcium fluorescence, ACh EC20; 0% = ACh EC20, 100% = maximal ACh. activation, % at 3 µM. 360,000 tested, 0.088% active. AID 588819; in the data active = activation above about 19%, passing the limit was not always enough
M1 ag: activates human CHRM1 receptor. P11229. CHO-K1 hM1, Fluo-8 calcium fluorescence, agonist mode; 0% DMSO, 100% acetylcholine EC100. activation, % at 3 µM. 360,000 tested, 0.33% active;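 active = activation above the run's mean compound activation plus 3 SD, cut at about 16% in these data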;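 note: peak over basal fluorescence ratio within a 140 s kinetic read after compound addition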
CHRM1 antagonist: blocks human M1 muscarinic receptor; P11229; CHO-K1 hM1, Fluo-8 calcium fluorescence, ACh EC80 antagonist; inhibition, % at 3 µM; 360,000 tested, 1.3% active; AID 588852;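 active = percent inhibition above its own plate's cutoff, namely the mean of that plate's compound wells plus 3 SD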;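 note: peak over basal fluorescence ratio during 140 s after agonist addition; 0% = ACh EC80 plus DMSO and 100% = DMSO alone without agonist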
* hit, by the source's call; nt = no result shown.

SMILES	TAAR1 antag	m5-HT2A agonist	TAAR1 agonist	CHRM1 PAM	M1 ag	CHRM1 antagonist
CCOC(=O)C1(C)CCCCN1C(=O)c1ccc(F)c(C)c1 (stereo unspecified)	-3	4	2	4	-4	-2
Cn1c(=O)c2cc(NC(=O)NCc3ccc(F)cc3)ccc2n1C	6	1	1	2	-5	-8
CC(C)n1cc(CN2CCCC(C(=O)Nc3cccc(-c4cc5ccccc5[nH]4)c3)C2)cn1 (stereo unspecified)	35	-7	40*	13	4	3
COc1ccccc1NS(=O)(=O)c1ccc(C)c(NC(=O)c2c(C)noc2C)c1	-10	10	0	2	-3	1
CCC(=O)N1CCC2(CC1)Oc1ccc(Cl)cc1C(=O)C21CC(c2ccccc2)=NO1 (stereo unspecified)	54*	2	25	-1	-2	0
COC(=O)Cc1nnn2c1[C@H](C)[C@@H](OC)c1cccc(Cl)c1-2	5	nt	0	nt	nt	nt
Fc1ccc(NC(=S)N2CCCN(c3ccc(C(F)(F)F)cn3)CC2)c(F)c1	-7	2	3	-14	3	34*
COc1cc(C(=O)NNC(=O)c2ccc3c(c2)OCCO3)cc(OC)c1OC	-6	-2	4	4	-1	-12
Cc1ccccc1OCCn1cnc2cc([N+](=O)[O-])ccc2c1=O	49*	-1	11	-9	-4	12
CC(Oc1ccc(F)cc1)C(=O)Nc1ccc(S(=O)(=O)NC2=NCCCCC2)cc1 (stereo unspecified)	20	-5	44*	3	24*	-4
CCOc1ccc(C(C(=O)NCC2CCCO2)N(Cc2cccs2)C(=O)c2snc(C(N)=O)c2N)cc1 (stereo unspecified)	54*	0	24	-5	0	10
Cc1ccc(Cl)cc1N1CCN(CC(=O)Nc2ccc(CN3CCCCC3)cc2)CC1	-3	-10	52*	-8	6	19
CCOc1ccc(C(=O)Cn2cnc3ccccc3c2=O)cc1	5	-12	0	-12	-8	28*
Cc1cnccc1CNC(=O)CC1C(=O)NCCN1CC(C)(C)C (stereo unspecified)	-16	3	6	4	-7	-2
COc1ccc(-c2ccc3c(c2)O/C(=C\c2ccsc2)C3=O)cn1	-2	-2	2	2	-4	-3
O=C(NCCc1ccccc1)c1ccc(NCC2CCCO2)c([N+](=O)[O-])c1 (stereo unspecified)	-10	-7	1	4	-5	-3
CC(C)CN(CC(C)C)S(=O)(=O)N1CCC(C(=O)NCc2ccc(F)cc2)CC1	31	-1	6	-3	-6	0
Cc1ccc(NC(=O)COc2ccccc2C(N)=O)cc1S(=O)(=O)N1CCCCCC1	37	9	15	-15	0	33*
CC(O)(c1ccc(F)c(F)c1)c1nc(-c2ccncc2)cs1 (stereo unspecified)	-5	-2	-1	-5	-3	4
COc1cc(-c2c(NC(=O)c3ccco3)oc3ccccc3c2=O)cc(OC)c1OC	20	-2	10	0	1	4
Cn1cccc1C(=O)NCC(c1ccc(F)cc1)N1CCOCC1 (stereo unspecified)	-27	-5	-1	26*	1	-25
O=C(NCc1ccccc1)/C(=C\c1ccc([N+](=O)[O-])cc1)NC(=O)c1ccco1	-9	-5	0	15	17*	-11
O=C(O)c1ccc2c(c1)C(=O)N(c1ccc(C(=O)OCC(=O)c3ccccc3)cc1)C2=O	-27	-3	-1	14	-1	-16
CC1(c2ccc([N+](=O)[O-])cc2)NC(=O)N(CC(=O)Nc2ccc(N3CCCCC3)cc2)C1=O (stereo unspecified)	40	2	43*	2	9	16
O=C1CC(=C(c2ccccc2)c2ccccc2)C(=O)N1CCCCN1CCN(c2ccccc2)CC1	-29	3	-2	-22	-5	73*
SMILES	TAAR1 antag	m5-HT2A agonist	TAAR1 agonist	CHRM1 PAM	M1 ag	CHRM1 antagonist
CC(C(=O)NCCSCc1cccc(Cl)c1)N(c1ccccc1)S(C)(=O)=O (stereo unspecified)	-16	4	7	2	-4	-3
CC(C)COc1ccc(-c2nn(-c3ccccc3)cc2C(=O)Nc2nccs2)cc1	73*	1	11	-9	7	29
O=S(=O)(Nc1ccc(C(O)(C(F)(F)F)C(F)(F)F)cc1)c1cccc2ccccc12	26	-8	4	-6	-2	1
COc1ccc(NC(=O)c2cc(S(=O)(=O)N3CCCCC3)c[nH]2)cc1Cl	3	-4	0	1	-5	8
CCCNC(=O)C1CC(=O)N(c2ccc(OCC)cc2)C1 (stereo unspecified)	-3	4	0	10	0	-10
CCN(C[C@H]1N[C@@](Cc2ccccc2)(C(=O)OC)[C@H]2C(=O)N(Cc3ccccc3)C(=O)[C@@H]12)C(=O)c1ccccc1	-20	4	0	11	-2	-5
C=CCN(c1ccccc1OC)S(=O)(=O)c1cccc(C(=O)NCC(c2ccc(OC)cc2)N2CCCC2)c1 (stereo unspecified)	6	-9	1	-24	-9	34*
Cc1ccc(-n2c(SCC(N)=O)nc3c(oc4ccccc43)c2=O)cc1	-22	2	2	7	0	-11
O=C(NCc1ccc(F)cc1)c1c2c(nc3ccccc13)CCN(Cc1ccccc1)C2	3	3	3	1	-9	-1
Cc1cc(Cl)c(OCCOCCN2CCCC(C)C2)c(Br)c1 (stereo unspecified)	-17	-7	7	-28	-7	62*
Cc1nc2nc(SCC(=O)NCCCN3CCCCCC3)nn2c(C)c1Cc1ccccc1	3	4	0	-38	-12	77*
CC(=O)c1cccc(NC(=O)CN2C(=S)NC(C)(C)CC2C)c1 (stereo unspecified)	-4	-5	7	9	-3	-12
CN1C(=O)c2ccc(N(C)C)cc2C1=O	-1	5	6	4	-4	6
NC(=O)c1ccc(N2CCN(S(=O)(=O)c3cccs3)CC2)c([N+](=O)[O-])c1	22	2	25	-14	3	35*
Cc1ccc2c(c1)NC(=O)C(CC(=O)NCCCN1CCCCC1C)O2 (stereo unspecified)	2	6	1	-2	-14	-9
CN(Cc1ccccc1)C(=O)COC(=O)CCNC(=O)c1ccccc1Cl	-7	-3	3	9	-5	-1
CCN(CC(=O)Nc1ccc(OC)cc1)C(=O)Cc1ccsc1	10	3	-2	27*	1	-25
O=C(Nc1ccc(Cl)cc1)Nc1ccc(-c2cnco2)cc1	43	8	47*	-13	2	19
COc1ccc(NS(=O)(=O)c2cccc(C(=O)NCC(c3ccco3)N(C)C)c2)cc1 (stereo unspecified)	-11	-12	9	4	-4	-27

From PubChem BioAssay
